Statin myotox sup: protects C2C12 myotubes from simvastatin toxicity | ATP luminescence, 48 h; scaled: DMSO 0, geranylgeraniol control 100 | rescue of ATP level, % at 7.49 µM | hit rate 0.78% among 330,000 | AID 602340;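 active = mean ATP rescue above about 67%, or every replicate alone reaching that limit, limit read from the data, passing the limit was not always enough; inconclusive = no clear call, values can overlap the other calls; inactive = mean under the limit and some replicate under it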;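 note: myotubes were challenged with 10 µM simvastatin during compound exposure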
PGC1a acetyl inh: lowers PGC1a acetylation signal in U2OS cells. AlphaScreen anti-acetyl-lysine; with virally co-expressed GCN5 acetyltransferase. inhibition, % at 15.6 µM. hit rate 0.17% among 350,000. AID 651687;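 active = every replicate shows inhibition of at least 40%; inconclusive = mean inhibition at least 40% but some replicate below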;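 note: 0% = neutral control wells and 100% = positive control wells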
SIRT5 inh: inhibitors of human sirtuin-5 desuccinylase; Q9NXA8; Purified SirT5, succinyl-peptide AMC, trypsin-coupled fluorescence; inhibition, % at 15 µM; hit rate 1.1% among 330,000; in the data active = inhibition above about 15%; inconclusive = no clear call, values can overlap the other calls
Target sequence (Q9NXA8 whole entry, looked up): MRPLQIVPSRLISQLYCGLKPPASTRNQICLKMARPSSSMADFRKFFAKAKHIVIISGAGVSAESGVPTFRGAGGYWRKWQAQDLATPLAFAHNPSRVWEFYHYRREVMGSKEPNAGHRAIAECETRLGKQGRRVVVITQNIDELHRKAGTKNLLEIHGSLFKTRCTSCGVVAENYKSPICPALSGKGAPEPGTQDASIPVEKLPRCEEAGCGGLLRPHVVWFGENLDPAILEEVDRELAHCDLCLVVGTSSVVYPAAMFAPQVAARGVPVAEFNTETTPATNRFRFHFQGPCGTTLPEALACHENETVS
Ecoli rRNA inh: inhibitors of bacterial rRNA selective over humanized ribosomes; E. coli WT GFP vs humanized-ribosome RFP mutants, fluorescence, 24 h; active compounds read low; DMSO median 0, no signal -100; hit rate 1.6% among 350,000; AID 720706; GFP signal change (wild-type ribosome), % (no concentration beside the values);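 active = significant combined selectivity score with lowered wild-type GFP, culture density cut under 30%, mutant RFP and density less affected; inactive = any of these conditions unmet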
Cneo AK release: causes C. neoformans cell lysis; adenylate kinase release luminescence, 4 h; normalised: neutral wells 0, clomiphene wells 100; lysis activity, % at 15 µM; hit rate 0.2% among 360,000; AID 651654;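 active = mean lysis activity across replicates of at least 80%, whatever share of replicates individually reach that level; inactive = mean lysis activity below 80%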
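Signal: Adenylate kinase release luminescence | Assay system: Log-phase Cryptococcus neoformans yeast cells | Input: Cells at 5 × 10^6 per mL | Buffer or medium: Fresh YPD growth medium | Compound: Single dose | Schedule: Static 4 h at 37 °C with compound, 1 h detection | Controls: Clomiphene | Read-out: Luminescence rise reflecting yeast cell lysis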
S100A4 inh HTS: inhibitors of human S100A4 binding to myosin IIA peptide; P26447; S100A4/TAMRA-MyoIIA peptide fluorescence polarization; inhibition, % at 10.7 µM; hit rate 0.14% among 360,000; AID 652163;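 active = mean inhibition of at least 70% across replicates, with every replicate also reaching that level; inconclusive = mean inhibition reaches 70% but some replicates fall short; inactive = mean inhibition below 70%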
Target sequence (P26447 whole entry, looked up): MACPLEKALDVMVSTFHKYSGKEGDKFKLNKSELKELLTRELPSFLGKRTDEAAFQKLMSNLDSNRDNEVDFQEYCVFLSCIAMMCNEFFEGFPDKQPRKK
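Assay system: human S100A4 monomer with TAMRA-labelled myosin IIA peptide / Buffer or medium: Calcium-containing HEPES buffer, pH 7.2 / Reagent: TAMRA-labelled myosin IIA heavy-chain peptide probe, 5 nM / Compound: one dose per compound / Timing: polarization read 5 min after assay mix addition, stable 5–60 min / Benchmarks: neutral control DMSO, positive control TFP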
HepG2 tox: kills or reduces viability of HepG2 cells | shares compounds with Ecoli rRNA inh | ATP luminescence, 72 h | activity change, negative = cytotoxicity, unspecified at 26 µM | 30 tested, under 10 active | AID 743480;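 active = compounds whose fitted half-maximal signal-loss concentration is at most twice their highest valid dose; inconclusive = flat curve with 30 to 70% signal loss, or poor fit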
AID977621: growth inhibition of wild-type GFP E. coli, dose response, H69 mutant RFP, cherry-pick; shares compounds with Ecoli rRNA inh; E. coli wild-type GFP strain growth, fluorescence, 24 h; activity change, negative = inhibition at 50 µM; 1,900 tested, under 10 active; AID 977621;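 active = Wild-type ribosome reporter drop at least double the humanized mutant ribosome reporter drop, growth loss under a set limit; inconclusive = no clear call, values can overlap the other calls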;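 note: wild-type GFP and H69 mutant RFP strains grown together 50/50 in each well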
AID977628: growth of wild-type and h24-humanized E. coli strains – h24 mutant RFP vs wild-type GFP, cherry-pick, dose response. 1,900 tested, under 10 active. AID 977628. shares compounds with Ecoli rRNA inh. activity change, negative = inhibition at 50 µM. E. coli WT GFP strain growth, fluorescence, 24 h;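 active = compound lowering the normal-ribosome reporter at least twice as much as the humanized-ribosome reporter, growth loss under a set limit; inconclusive = no clear call, values can overlap the other calls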;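 note: wild-type GFP and h24 humanized RFP strains co-cultured 1 to 1 per well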
* marks the source's active call; other numbers are inactive results; ? = inconclusive; nt = no result given. The list is not random: actives were taken first. Their share in the collection is about 3%.

SMILES	Statin myotox sup	PGC1a acetyl inh	SIRT5 inh	Ecoli rRNA inh	Cneo AK release	S100A4 inh HTS	AID977621	AID977628	others
C[C@@H]1CCCCO[C@H](CN(C)C(=O)CCCN(C)C)[C@@H](C)CN([C@H](C)CO)C(=O)c2cc(NC(=O)Nc3cccc4ccccc34)ccc2O1	nt	6.6	-1.2	-1.3	-1.9	13.5	?	8.15
COc1cc(C2CC(=O)NC3=C2C(=O)CC(C)(C)C3)ccc1O (stereo not drawn)	-13.2	1.3	nt	nt	6.7	6.8	nt	nt
O=C(COC(=O)c1ccc(Cl)nc1)NCCc1ccc(Cl)cc1	1.5	-25.3	0.4	4.2	-2.0	-3.7	nt	nt
C[C@@H]1CN([C@H](C)CO)C(=O)c2cc(C#Cc3ccccc3F)cnc2O[C@H]1CN(C)C(=O)C1CC1	10.2	-0.2	0.9	-0.8	-4.3	7.7	nt	nt
O=C(C[C@H]1CC[C@H](NC(=O)Cc2ccccn2)[C@@H](CO)O1)NCCc1ccncc1	-3.4	-2.7	-4.2	0.9	-19.2	7.8	nt	nt
C[C@@H]1CCCCO[C@@H](CN(C)C(=O)CCCN(C)C)[C@@H](C)CN([C@H](C)CO)C(=O)c2cc(NC(=O)Nc3cccc4ccccc34)ccc2O1	nt	2.2	1.4	3.0	1.6	0.1	-1.83	?
O=C(NC1CCCCC1)C(c1cccc2ccccc12)n1c(=O)c(-c2ccco2)nc2ccccc21 (stereo not drawn)	nt	nt	-4.4	-23.2*	nt	-4.2	-17.3	-9.74
COC(=O)CCC(=O)N1CCOCCOCCN(C(=O)CCC(=O)OC)CCOCCOCC1	nt	8.9	nt	nt	2.2	nt	nt	nt
COc1ccc(Br)c(-c2nc(CS(=O)(=O)c3ccc(F)cc3)no2)c1	nt	-26.7	2.9	-26.6*	nt	-2.6	nt	-7.55
Cc1cccc(Oc2ccc(NC(=O)c3ccccc3C(=O)O)cc2)c1	3.2	4.5	13.2	-22.6*	-2.8	-6.4	-17.4	?
CCOC(=O)c1cc(C)nc(N2CCCCC2)c1C#N	nt	5.1	-5.8	-20.6*	nt	-6.3	1.26	nt
Cc1nc2ccccn2c1C(=O)Nc1ccc(Cl)cc1	nt	8.3	7.4	-18.0*	nt	2.8	-8.14	-6.14
CCS(=O)(=O)N1CC(=O)N2[C@H](C1)[C@H](c1ccc(C#Cc3cccc(F)c3)cc1)[C@@H]2CO	nt	nt	nt	1.9	nt	nt	nt	nt
COc1cc(OC)cc(C(=O)Nc2ccc(C(=O)Nc3ccccc3OC)cc2)c1	-8.1	-10.1	0.2	-21.6*	-0.4	-2.2	0.969	?
CCC(=O)Nc1nc2c(OC)ccc(OC)c2s1	15.4	0.1	-4.5	-20.6*	2.1	2.4	-10.1	nt
COC(=O)[C@H]1[C@H](CO)[C@H]2Cn3c(ccc(C4=CCCCC4)c3=O)[C@H]2N1Cc1cccnc1	nt	7.7	-13.8	-2.6	nt	-13.4	nt	nt
C[C@@H]1CN([C@@H](C)CO)S(=O)(=O)c2ccc(Br)cc2O[C@H]1CN(C)Cc1cccnc1	-21.3	-9.2	3.4	-10.1	11.8	14.6	nt	nt
COc1ccc(-n2cc(-c3ccccc3)c3c(N4CCOCC4)ncnc32)cc1	-2.2	5.1	-4.2	-29.4*	-3.3	-0.9	nt	?	HepG2 tox=15.5
CS(=O)(=O)NCCSc1cc(C(F)(F)F)nc2ccccc12	-0.8	nt	1.6	-19.6*	nt	4.7	nt	?
CC(C)CC#Cc1ccc([C@@H]2[C@@H](CO)N3C(=O)CN(C(=O)c4ccc5c(c4)OCO5)C[C@@H]23)cc1	nt	nt	nt	-6.1	nt	nt	nt	nt
O=C(C[C@@H]1C[C@H]2c3cc(NC(=O)c4cccnc4)ccc3O[C@H]2[C@@H](CO)O1)NCc1ccccc1F	-2.1	-1.1	-8.8	1.3	-2.6	11.4	nt	nt
Cc1cc(C(=O)Nc2ccc3ccccc3c2)c(C)o1	9.6	nt	1.9	-22.0*	-4.4	-5.3	-9.26	-7.13
CCOC(=O)c1cccc(OS(=O)(=O)Cc2ccccc2)c1	18.8	5.5	0.9	-25.5*	-0.6	2.0	-9.12	nt
COC(=O)[C@@]1(C)[C@H]2C(=O)N(Cc3ccccc3)C(=O)[C@H]2[C@H]2CN=C(SCc3ccc(C#N)cc3)N21	-4.7	1.5	-2.8	-1.7	1.1	-4.2	nt	nt
O=C(COc1ccccc1Cl)Nc1nc(-c2ccncc2)cs1	-1.7	nt	3.4	-20.4*	-1.1	-5.4	-3.8	-12.9
SMILES	Statin myotox sup	PGC1a acetyl inh	SIRT5 inh	Ecoli rRNA inh	Cneo AK release	S100A4 inh HTS	AID977621	AID977628	others
CC(=O)N(C)C[C@H]1Oc2cc(C3=CCCCC3)ccc2S(=O)(=O)N([C@@H](C)CO)C[C@H]1C	-30.3	-14.3	nt	0.8	nt	nt	nt	nt
CCOc1cc(/C=N/NC(=O)c2ccc(-c3csc(Nc4ccc(C)cc4)n3)cc2)ccc1OCC(=O)O	nt	-6.2	1.8	-29.9	nt	0.3	nt	nt
CN(C)CC(=O)N[C@H]1CC[C@H](CCn2cc(CN(C)C)nn2)O[C@@H]1CO	10.0	5.7	-1.2	1.9	1.8	5.7	nt	nt
CCOC(=O)c1c(C)nsc1NCc1ccccc1	nt	nt	0.6	-28.9*	nt	2.1	-24.1	nt
NC(=O)C1CCN(c2cc(Cl)ccc2[N+](=O)[O-])CC1	nt	-3.1	-1.0	-22.1*	nt	-2.7	-12.2	nt
C[C@H]1CN([C@@H](C)CO)C(=O)c2cc(N(C)C)ccc2O[C@@H]1CN(C)C(=O)Nc1ccc(C(F)(F)F)cc1	-55.2	-3.6	-5.0	-20.8	0.5	1.8	nt	nt
CC(C)C1C(=O)N(Cc2cn(Cc3ccco3)nn2)CCS(=O)(=O)N1Cc1ccc(-c2ccccc2)cc1 (stereo not drawn)	10.8	6.6	-1.5	11.4	4.0	-2.9	nt	nt
CSC(=Nc1ccccc1)C(C#N)c1nc2ccccc2[nH]1 (stereo not drawn)	-13.5	nt	nt	-14.5	-1.7	-4.1	nt	nt
CC(=O)N(C)C[C@H]1Oc2ncc(C#Cc3ccccc3F)cc2C(=O)N([C@H](C)CO)C[C@H]1C	-3.5	10.5	4.8	0.1	0.0	7.5	nt	nt
CN(C(=O)c1ccc(F)cc1)c1ccc(OCC(=O)Nc2ccccc2C(=O)O)cc1	1.1	5.4	nt	-13.8*	-1.0	5.0	-0.787	?
Cc1noc(C)c1NC(=O)Nc1ccc2c(c1)C(=O)N([C@H](C)CO)C[C@H](C)[C@H](CN(C)C(=O)Nc1ccc3c(c1)OCO3)OCCCC[C@H](C)O2	nt	-10.1	-4.3	0.4	1.2	-1.7	-1.39	12.3

Assay outcomes as filed in PubChem.
